Experimental findings from ChEMBL document CHEMBL1649483, “Molecular analysis of the gyrA and gyrB quinolone resistance-determining regions of fluoroquinolone-resistant Clostridium difficile mutants selected in vitro” (2009) are described below.

Converted amounts (≈) assume the structure as drawn. Bounds are passed on as bounds.

Usually MIC stands for the least concentration at which growth counts as inhibited.

What all share (type): functional
The subject of assay [1] is Clostridioides difficile. Briefly: Antimicrobial activity against Clostridium difficile A422B selected after 4 ug/ml of levofloxacin by Etest method. Summed up: (§1)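 Stable in vitro-selected mutant tested for gatifloxacin susceptibility by Etest, per the manufacturer's instructions, with an 8 μg/ml breakpoint. For selection, the parent was grown in antibiotic-free brain heart infusion (BHI) for 24 h at 35°C under anaerobic conditions. […] Later steps used double the MIC. Stability was confirmed by three subcultures.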

Assay [2] has as its system Clostridioides difficile. Briefly: Antimicrobial activity against Clostridium difficile BI2a harboring GyrB Arg447Lys mutant gene selected after 2 ug/ml of moxifloxacin by Etest method. Summed up:
as §1

Assay [3] has as its system Clostridioides difficile. Briefly: Antimicrobial activity against Clostridium difficile 630 expressing tcdA and tcdB gene by Etest method. Summed up:
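Parent clinical or nontoxigenic isolate tested for gatifloxacin susceptibility by Etest, run per the manufacturer's instructions; a fluoroquinolone breakpoint of 8 μg/ml was applied.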

Assay [4] concerns Clostridioides difficile. Briefly: Antimicrobial activity against Clostridium difficile CD5h harboring GyrA Ala92Glu and GyrB Ser416Ala mutant genes selected after 8 ug/ml of moxifloxacin by Etest method.
Assay [5] relates to Clostridioides difficile. Kind of assay: Antimicrobial activity against Clostridium difficile 630h harboring GyrB […] mutant gene selected after 8 ug/ml of moxifloxacin by Etest method. The essentials:
as §1

In assay [6] the test system is Clostridioides difficile. Kind of assay: Antimicrobial activity against Clostridium difficile CD5b harboring GyrB Ser416Ala mutant gene selected after 2 ug/ml of moxifloxacin by Etest method.
Assay [7] concerns Clostridioides difficile. Kind of assay: Antimicrobial activity against Clostridium difficile BI2d harboring GyrB Arg447Lys and Asp426Asn mutant gene selected after 32 ug/ml of moxifloxacin by Etest method. Summed up:
as §1

The test system of assay [8] is Clostridioides difficile. Kind of assay: Antimicrobial activity against Clostridium difficile CD5c harboring GyrB Ser416Ala mutant gene selected after 2 ug/ml of moxifloxacin by Etest method.
The subject of assay [9] is Clostridioides difficile. Briefly: Antimicrobial activity against Clostridium difficile BI2F harboring GyrB Glu466Lys mutant gene selected after 8 ug/ml of levofloxacin by Etest method. Summed up: as §1
Assay [10] deals with Clostridioides difficile. Briefly: Antimicrobial activity against Clostridium difficile CD5F harboring GyrB Ser416Ala mutant gene selected after 8 ug/ml of levofloxacin by Etest method.
The test system of assay [11] is Clostridioides difficile. Kind of assay: Antimicrobial activity against Clostridium difficile 630d selected after 4 ug/ml of moxifloxacin by Etest method. The essentials: as §1
For assay [12], the system named is Clostridioides difficile. Kind of assay: Antimicrobial activity against Clostridium difficile CD5d harboring GyrB Ser416Ala mutant gene selected after 4 ug/ml of moxifloxacin by Etest method.
Assay [13] concerns Clostridioides difficile. Briefly: Antimicrobial activity against Clostridium difficile 630A selected after 4 ug/ml of levofloxacin by Etest method. Summed up:
as §1

In assay [14] the test system is Clostridioides difficile. Briefly: Antimicrobial activity against Clostridium difficile A422a selected after 2 ug/ml of moxifloxacin by Etest method. The essentials:
as §1

Assay [15] relates to Clostridioides difficile. Briefly: Antimicrobial activity against Clostridium difficile C253e selected after 4 ug/ml of moxifloxacin by Etest method.
For assay [16], the system named is Clostridioides difficile. Kind of assay: Antimicrobial activity against Clostridium difficile BI2c harboring GyrB Arg447Lys mutant gene selected after 2 ug/ml of moxifloxacin by Etest method. The essentials: as §1
Assay [17] deals with Clostridioides difficile. Briefly: Antimicrobial activity against Clostridium difficile 630i harboring GyrB […] mutant gene selected after 8 ug/ml of moxifloxacin by Etest method. The essentials:
as §1

Assay [18] deals with Clostridioides difficile. Kind of assay: Antimicrobial activity against Clostridium difficile CD5F harboring GyrB Ser416Ala mutant gene selected after 8 ug/ml of levofloxacin by agar dilution method.
Assay [19] has as its system Clostridioides difficile. Briefly: Antimicrobial activity against Clostridium difficile BI2d harboring GyrB Arg447Lys and Asp426Asn mutant gene selected after 32 ug/ml of moxifloxacin by agar dilution method.
In assay [20] the test system is Clostridioides difficile. Briefly: Antimicrobial activity against Clostridium difficile 630f selected after 4 ug/ml of moxifloxacin by agar dilution method.
For assay [21], the system named is Clostridioides difficile. Briefly: Antimicrobial activity against Clostridium difficile 630E harboring GyrA Ala118Val mutant gene selected after 8 ug/ml of levofloxacin by agar dilution method. On the technique in general: In agar dilution, organisms are placed on agar that contains the substance at set levels.
Assay [22] concerns Clostridioides difficile. Briefly: Antimicrobial activity against Clostridium difficile 630a selected after 2 ug/ml of moxifloxacin by agar dilution method.
The subject of assay [23] is Clostridioides difficile. Kind of assay: Antimicrobial activity against Clostridium difficile 630e selected after 4 ug/ml of moxifloxacin by agar dilution method.
Assay [24] relates to Clostridioides difficile. Briefly: Antimicrobial activity against Clostridium difficile C253B selected after 4 ug/ml of levofloxacin by agar dilution method.
Assay [25] relates to Clostridioides difficile. Briefly: Antimicrobial activity against Clostridium difficile CD5c harboring GyrB Ser416Ala mutant gene selected after 2 ug/ml of moxifloxacin by agar dilution method.
Assay [26] has as its system Clostridioides difficile. Briefly: Antimicrobial activity against Clostridium difficile A422e selected after 4 ug/ml of moxifloxacin by agar dilution method.
For assay [27], the system named is Clostridioides difficile. Briefly: Antimicrobial activity against Clostridium difficile A422G harboring GyrA Thr82Ile and GyrB Leu451Phe mutant genes selected after 8 ug/ml of levofloxacin by agar dilution method.
Assay [28] deals with Clostridioides difficile. Kind of assay: Antimicrobial activity against Clostridium difficile A422A selected after 4 ug/ml of levofloxacin by agar dilution method.
Assay [29] has as its system Clostridioides difficile. Kind of assay: Antimicrobial activity against Clostridium difficile CD5 2-g harboring GyrA Ala118Ser, Thr82Ala and GyrB Ser416Ala mutant genes selected after 8 ug/ml of moxifloxacin by agar dilution method.
Assay [30] deals with Clostridioides difficile. Briefly: Antimicrobial activity against Clostridium difficile A422I harboring GyrA Thr82Ile and GyrB Leu451Phe mutant genes selected after 8 ug/ml of levofloxacin by agar dilution method.
Assay [31] relates to Clostridioides difficile. Briefly: Antimicrobial activity against Clostridium difficile CD5A harboring GyrB Ser416Ala mutant gene selected after 4 ug/ml of levofloxacin by agar dilution method.
For assay [32], the system named is Clostridioides difficile. Kind of assay: Antimicrobial activity against Clostridium difficile 630d selected after 4 ug/ml of moxifloxacin by agar dilution method.
Assay [33] concerns Clostridioides difficile. Kind of assay: Antimicrobial activity against Clostridium difficile CD5h harboring GyrA Ala118Ser, Thr82Ala and GyrB Ser416Ala mutant genes selected after 8 ug/ml of moxifloxacin by agar dilution method.
Assay [34] relates to Clostridioides difficile. Kind of assay: Antimicrobial activity against Clostridium difficile 630b selected after 2 ug/ml of moxifloxacin by agar dilution method.
The subject of assay [35] is Clostridioides difficile. Briefly: Antimicrobial activity against Clostridium difficile CD5b harboring GyrB Ser416Ala mutant gene selected after 2 ug/ml of moxifloxacin by agar dilution method.
Assay [36] concerns Clostridioides difficile. Briefly: Antimicrobial activity against Clostridium difficile BI2A selected after 4 ug/ml of levofloxacin by agar dilution method.
The subject of assay [37] is Clostridioides difficile. Briefly: Antimicrobial activity against Clostridium difficile 630B selected after 4 ug/ml of levofloxacin by agar dilution method.
The subject of assay [38] is Clostridioides difficile. Kind of assay: Antimicrobial activity against Clostridium difficile 630F harboring GyrA Ala118Val mutant gene selected after 8 ug/ml of levofloxacin by agar dilution method.

For `COc1c(N2CCNC(C)C2)c(F)cc2c(=O)c(C(=O)O)cn(C3CC3)c12` (stereo not drawn) [GATIFLOXACIN], the minimum inhibitory concentration (MIC) in the assay on Clostridioides difficile [1] is 1 µg/mL; in the assay on Clostridioides difficile [2], 1.5 µg/mL; against Clostridioides difficile [3] it was 0.75 µg/mL (≈ 2 µM); in the assay on Clostridioides difficile [4] it was 3 µg/mL; with Clostridioides difficile [5], not below 32 µg/mL; in the assay on Clostridioides difficile [6] it was 0.75 µg/mL. Also, the MIC in the assay on Clostridioides difficile [7] is 6 µg/mL; in the assay on Clostridioides difficile [8], 0.75 µg/mL; in the assay with Clostridioides difficile [9] it was not below 32 µg/mL; in the assay on Clostridioides difficile [10] it was 2 µg/mL; with Clostridioides difficile [11] it was 2 µg/mL; with Clostridioides difficile [12] it was 0.75 µg/mL. Moreover, the minimal inhibitory concentration (MIC) in the assay on Clostridioides difficile [13] was 0.75 µg/mL; in the assay with Clostridioides difficile [14], 1.5 µg/mL; in the assay with Clostridioides difficile [15], 1 µg/mL; in the assay with Clostridioides difficile [16], 1.5 µg/mL; in the assay with Clostridioides difficile [17] it was not below 32 µg/mL.
`C[C@H]1COc2c(N3CCN(C)CC3)c(F)cc3c(=O)c(C(=O)O)cn1c23.C[C@H]1COc2c(N3CCN(C)CC3)c(F)cc3c(=O)c(C(=O)O)cn1c23.O` [LEVOFLOXACIN]: the MIC with Clostridioides difficile [18] worked out at 2 µg/mL; in the assay with Clostridioides difficile [19], 64 µg/mL; in the assay on Clostridioides difficile [20] it was 4 µg/mL; in the assay with Clostridioides difficile [21] it was 8 µg/mL; in the assay on Clostridioides difficile [22], 4 µg/mL; in the assay with Clostridioides difficile [23], 4 µg/mL. In addition, the MIC turned out to be 1 µg/mL with Clostridioides difficile [24]; 2 µg/mL with Clostridioides difficile [25]; 4 µg/mL in the assay with Clostridioides difficile [26]; 64 µg/mL in the assay on Clostridioides difficile [27]; 1 µg/mL with Clostridioides difficile [28]; 64 µg/mL with Clostridioides difficile [29]. Moreover, the MIC stood at 64 µg/mL in the assay on Clostridioides difficile [30]; 1 µg/mL in the assay on Clostridioides difficile [31]; 4 µg/mL with Clostridioides difficile [32]; 64 µg/mL in the assay with Clostridioides difficile [33]; 4 µg/mL with Clostridioides difficile [34]; 2 µg/mL in the assay with Clostridioides difficile [35]. Also, the MIC in the assay on Clostridioides difficile [36] is 1 µg/mL; in the assay on Clostridioides difficile [37], 1 µg/mL; in the assay on Clostridioides difficile [38] it was 8 µg/mL.
